These results are taken from ChEMBL document CHEMBL2163282, “Discovery and characterization of AZD9272 and AZD6538-Two novel mGluR5 negative allosteric modulators selected for clinical development” (Bioorg Med Chem Lett, 2012).

Structures are written as SMILES. Converted amounts (≈) assume the structure as drawn. The source made the active and inactive calls. The rule behind the calls is not given here.

For orientation: clearance means a measure of how efficiently the substance is removed, as volume per time. Read a low clearance as a low capacity for elimination. As usually defined, the solubility is the concentration that dissolves in the medium under given conditions. The low end stands for a poorly soluble substance, the high end for a readily soluble substance. By inhibition is commonly meant the drop in the measured response relative to a control, in per cent. As a reminder, the Ki is a dissociation constant, usually derived from enzyme kinetics or from competition with a known ligand. In general, AUC(0-t) refers to exposure summed from dosing to a finite time, without extrapolation to infinity. The IC50 is the concentration needed to halve the response being measured. Broadly, the AUC is concentration integrated over time. A lower AUC goes with less exposure.

Data set [1] addresses Metabotropic glutamate receptor 8 (Homo sapiens) (UniProt O00222). The data set can be described thus: Agonist activity at mGluR8 assessed as effect on intracellular Ca2+ level up to 30 uM by cell based FLIPR assay. The data set is classed as functional. The procedure, abridged: (§1)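 Each of the seven other mGluR subtypes was tested at concentrations up to 30 µM. Agonist, antagonist and positive allosteric modulator modes were each assessed. Read-out was the change in intracellular Ca2+ on FLIPR.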

Data set [2] is described as follows: Intrinsic clearance in human liver microsomes. The data set is classed as ADME, Microsome. To be noted: read-out: CLH. The procedure, abridged: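 Intrinsic clearance was determined in human or rat microsomes and expressed per min per mg protein.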
In general terms: Liver microsomes are a subcellular fraction often used to study metabolism.

Data set [3] in a line: Volume of distribution at steady state in Sprague-Dawley rat at 3 umol/kg, iv. The data set is classed as ADME, organism-based. To be noted: in vivo, read-out: Vdss. A digest of the protocol: (§2)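 Male rats (n = 3) received a single intravenous dose of 3 µmol/kg. Vehicle was 40% w/w dimethylacetamide/40% w/w PEG 400/20% w/w water. Plasma drug was measured after liquid–liquid extraction by reversed-phase LC with APCI or ESI tandem MS.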

In data set [4] the target is Metabotropic glutamate receptor 6 (Homo sapiens) (UniProt O15303). As to the kind of experiment: Agonist activity at mGluR6 assessed as effect on intracellular Ca2+ level up to 30 uM by cell based FLIPR assay. The data set is classed as functional. The procedure, abridged:
as §1

The nature of data set [5]: Clearance in Sprague-Dawley rat at 3 umol/kg, iv. The data set is classed as ADME, organism-based. The following applies: in vivo. A digest of the protocol:
as §2

A short description of data set [6]: Equilibrium solubility of the compound […]. The data set is classed as physicochemical. The procedure, abridged:
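Solubility was measured by a dried-DMSO rapid-throughput method.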

The target of data set [7] is Metabotropic glutamate receptor 6 (Homo sapiens) (UniProt O15303). As to the kind of experiment: Positive allosteric modulation of mGluR6 assessed as effect on intracellular Ca2+ level up to 30 uM by cell based FLIPR assay. The data set is classed as functional. The procedure, abridged:
as §1

Data set [8] has as its target Metabotropic glutamate receptor 7 (Homo sapiens) (UniProt Q14831). The data set can be described thus: Antagonist activity at mGluR7 assessed as effect on intracellular Ca2+ level up to 30 uM by cell based FLIPR assay. The data set is classed as functional. The procedure, abridged:
as §1

Data set [9] concerns the target T1, Metabotropic glutamate receptor 5 (Homo sapiens, UniProt P41594). As to the kind of experiment: Displacement of [3H]AZD9272 from human mGluR5 expressed in HEK293 cell membranes expressing GLAST after 1 hr by scintillation counter.
The target in data set [10] is Metabotropic glutamate receptor 6 (Homo sapiens) (UniProt O15303). The data set can be described thus: Antagonist activity at mGluR6 assessed as effect on intracellular Ca2+ level up to 30 uM by cell based FLIPR assay. The data set is classed as functional. A digest of the protocol:
as §1

Data set [11] in a line: AUC (0 to 8 hrs) in Sprague-Dawley rat at 3 umol/kg, po. The data set is classed as ADME, organism-based. More on the design: time < 8 hr, dose 3 umol/kg, route oral. The following applies: plasma. A digest of the protocol: (§3)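 Male rats (n = 3) received a single oral dose of 3 µmol/kg. Vehicle was Polyvidon K30 1.7 mg/ml, sodium lauryl sulphate 0.34 mg/ml and glycerin 25.0 mg/ml in water. Plasma levels were measured by liquid–liquid extraction and reversed-phase LC-MS/MS (APCI or ESI).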

Data set [12] concerns the target Metabotropic glutamate receptor 4 (Homo sapiens) (UniProt Q14833). As to the kind of experiment: Positive allosteric modulation of mGluR4 assessed as effect on intracellular Ca2+ level up to 30 uM by cell based FLIPR assay. The data set is classed as functional. The procedure, abridged: as §1
The target in data set [13] is Metabotropic glutamate receptor 5 (Rattus norvegicus, UniProt P31424). The data set can be described thus: Displacement of [3H]AZD9272 from mGluR5 in Sprague-Dawley rat striatum by autoradiographic analysis. The procedure, abridged:
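Sections were cut from rat striatum (plates 13–16, 2 rats). They were incubated with 3 nM [3H]AZD9272 plus increasing concentrations of competitor. Nonspecific binding was defined with 10 µM MPEP. Bound label was read by autoradiography (mean, SD, n = 2).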

For data set [14], the target named is T1, Metabotropic glutamate receptor 5. As to the kind of experiment: Negative allosteric modulation of human recombinant mGluR5 expressed in HEK293 cells expressing GLAST assessed as inhibition of ATP-induced intracellular Ca2+ level at 10 uM after 30 mins by FLIPR assay. The data set is classed as functional, cell-based. The procedure, abridged:
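FLIPR intracellular Ca2+ readout in background GHEK cells (HEK293 with glutamate/aspartate transporter, lacking mGluR5), stimulated with 10 µM ATP; test compound at 10 µM to check off-target inhibition.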
Target sequence in this assay (P41594 21-1212 limits assumed): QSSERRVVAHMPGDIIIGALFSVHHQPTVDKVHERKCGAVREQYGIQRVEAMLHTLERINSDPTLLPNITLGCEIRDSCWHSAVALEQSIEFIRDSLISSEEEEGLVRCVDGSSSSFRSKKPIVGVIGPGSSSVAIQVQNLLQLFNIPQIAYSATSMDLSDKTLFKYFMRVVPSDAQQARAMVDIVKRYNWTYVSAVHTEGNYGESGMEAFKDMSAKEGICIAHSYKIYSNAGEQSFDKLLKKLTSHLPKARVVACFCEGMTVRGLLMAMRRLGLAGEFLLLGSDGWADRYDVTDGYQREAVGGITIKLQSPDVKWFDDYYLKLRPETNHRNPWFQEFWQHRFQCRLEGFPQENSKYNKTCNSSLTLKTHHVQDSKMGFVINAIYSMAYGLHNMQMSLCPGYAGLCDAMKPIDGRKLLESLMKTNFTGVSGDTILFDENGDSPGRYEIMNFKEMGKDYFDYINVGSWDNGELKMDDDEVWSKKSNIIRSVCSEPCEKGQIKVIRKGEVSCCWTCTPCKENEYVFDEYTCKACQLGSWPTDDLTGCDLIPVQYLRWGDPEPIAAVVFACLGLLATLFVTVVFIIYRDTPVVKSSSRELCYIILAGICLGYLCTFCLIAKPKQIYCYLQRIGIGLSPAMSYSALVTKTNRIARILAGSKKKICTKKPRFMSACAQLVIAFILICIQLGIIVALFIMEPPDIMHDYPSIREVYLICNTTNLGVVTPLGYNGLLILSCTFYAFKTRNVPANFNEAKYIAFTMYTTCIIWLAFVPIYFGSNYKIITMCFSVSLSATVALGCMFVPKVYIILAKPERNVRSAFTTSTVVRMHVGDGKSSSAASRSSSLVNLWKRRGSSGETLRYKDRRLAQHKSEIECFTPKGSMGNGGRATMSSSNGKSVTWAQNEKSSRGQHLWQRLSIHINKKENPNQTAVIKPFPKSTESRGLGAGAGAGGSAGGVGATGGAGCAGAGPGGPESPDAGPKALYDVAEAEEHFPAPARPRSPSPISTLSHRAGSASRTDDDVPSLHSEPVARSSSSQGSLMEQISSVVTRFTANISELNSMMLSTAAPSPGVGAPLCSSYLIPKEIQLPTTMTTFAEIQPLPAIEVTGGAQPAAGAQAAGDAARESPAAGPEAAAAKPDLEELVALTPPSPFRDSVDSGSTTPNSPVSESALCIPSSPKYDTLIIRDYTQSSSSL

Data set [15] is described as follows: Ratio of drug level in brain to plasma of Sprague-Dawley rat at 3 umol/kg, po. The data set is classed as ADME. The following applies: read-out: BPR. A digest of the protocol:
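Rats were given an oral dose of 3 µmol/kg. Total brain exposure was compared with plasma exposure to give a brain-to-plasma ratio.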

Data set [16] addresses Metabotropic glutamate receptor 1 (Homo sapiens) (UniProt Q13255). The data set can be described thus: Antagonist activity at mGluR1 assessed as effect on intracellular Ca2+ level up to 30 uM by cell based FLIPR assay. The data set is classed as functional. The procedure, abridged:
as §1

Data set [17] has as its target T1, Metabotropic glutamate receptor 5. As to the kind of experiment: Displacement of [3H]MPEP from human mGluR5 expressed in HEK293 cell membranes expressing GLAST after 1 hr by scintillation counter.
Data set [18] shares this target. The data set can be described thus: Binding affinity to human mGluR5 expressed in HEK293 cell membranes expressing GLAST assessed as per mg of protein after 1 hr by scintillation counter in absence of MPEP. The following applies: tested as the 3H-labelled form. The procedure, abridged:
(§4)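 [3H]AZD9272 equilibrium saturation binding on membranes from human mGluR5-GHEK cells (HEK293 stably expressing glutamate/aspartate transporter), run without MPEP or with 10 or 20 nM MPEP; filtration termination; Kd and Bmax (pmol/mg protein) derived per assay, three separate assays.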
Target sequence in this assay (P41594 21-1212 limits assumed): as above

Data set [19] is described as follows: AUC in Sprague-Dawley rat at 3 umol/kg, po. To be noted: plasma. The data set is classed as ADME, organism-based. A digest of the protocol: as §3
For data set [20], the target named is T1, Metabotropic glutamate receptor 5. To be noted: HEK293, tested as the 3H-labelled form.
Target sequence in this assay (P41594 21-1212 limits assumed): as above
The target of data set [21] is Metabotropic glutamate receptor 5 (Rattus norvegicus) (UniProt P31424). As to the kind of experiment: Binding affinity to mGluR5 in Sprague-Dawley rat striatum assessed per mg of protein after 60 mins by autoradiographic analysis. The following applies: tested as the 3H-labelled form.
For data set [22], the target named is T1, Metabotropic glutamate receptor 5. The data set can be described thus: Binding affinity to human mGluR5 expressed in HEK293 cell membranes expressing GLAST assessed as per mg of protein after 1 hr by scintillation counter in presence of 20 nM MPEP. The following applies: tested as the 3H-labelled form. The procedure, abridged:
as §4
Target sequence in this assay (P41594 21-1212 limits assumed): as above

For data set [23] the target is unchanged. The data set can be described thus: Binding affinity to human mGluR5 expressed in HEK293 cell membranes expressing GLAST assessed as per mg of protein after 1 hr by scintillation counter. The following applies: tested as the 3H-labelled form.
Target sequence in this assay (P41594 21-1212 limits assumed): as above
The target is the same in data set [24]. As to the kind of experiment: Binding affinity to human mGluR5 expressed in HEK293 cell membranes expressing GLAST assessed as per mg of protein after 1 hr by scintillation counter in presence of 10 nM MPEP. To be noted: tested as the 3H-labelled form. The procedure, abridged: as §4
Target sequence in this assay (P41594 21-1212 limits assumed): as above
Data set [25] shares this target. The following applies: HEK293, tested as the 3H-labelled form. This is another data set of the same source.

Metabotropic glutamate receptor 6 (Homo sapiens), sequence (O15303 whole entry): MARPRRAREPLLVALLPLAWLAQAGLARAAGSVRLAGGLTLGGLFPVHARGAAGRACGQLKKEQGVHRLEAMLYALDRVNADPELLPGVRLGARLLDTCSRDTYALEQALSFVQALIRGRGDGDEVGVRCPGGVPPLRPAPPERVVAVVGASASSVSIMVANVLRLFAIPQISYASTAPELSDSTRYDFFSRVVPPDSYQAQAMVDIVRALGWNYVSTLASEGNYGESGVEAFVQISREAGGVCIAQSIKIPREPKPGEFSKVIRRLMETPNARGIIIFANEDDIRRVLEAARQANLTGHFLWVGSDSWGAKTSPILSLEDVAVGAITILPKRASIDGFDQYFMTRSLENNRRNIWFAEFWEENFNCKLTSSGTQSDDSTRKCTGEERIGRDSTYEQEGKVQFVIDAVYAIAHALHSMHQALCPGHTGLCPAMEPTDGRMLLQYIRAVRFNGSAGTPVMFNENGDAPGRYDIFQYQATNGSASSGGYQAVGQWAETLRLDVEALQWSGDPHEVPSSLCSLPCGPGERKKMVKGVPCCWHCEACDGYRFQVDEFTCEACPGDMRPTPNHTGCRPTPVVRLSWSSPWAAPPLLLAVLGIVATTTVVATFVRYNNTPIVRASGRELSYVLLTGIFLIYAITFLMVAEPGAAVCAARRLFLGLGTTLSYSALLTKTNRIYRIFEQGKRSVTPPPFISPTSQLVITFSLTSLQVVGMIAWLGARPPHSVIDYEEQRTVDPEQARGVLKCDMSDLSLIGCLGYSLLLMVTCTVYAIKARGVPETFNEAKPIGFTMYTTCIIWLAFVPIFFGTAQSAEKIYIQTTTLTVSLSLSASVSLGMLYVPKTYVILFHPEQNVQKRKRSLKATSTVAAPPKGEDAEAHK
Metabotropic glutamate receptor 4 (Homo sapiens), sequence (Q14833 whole entry): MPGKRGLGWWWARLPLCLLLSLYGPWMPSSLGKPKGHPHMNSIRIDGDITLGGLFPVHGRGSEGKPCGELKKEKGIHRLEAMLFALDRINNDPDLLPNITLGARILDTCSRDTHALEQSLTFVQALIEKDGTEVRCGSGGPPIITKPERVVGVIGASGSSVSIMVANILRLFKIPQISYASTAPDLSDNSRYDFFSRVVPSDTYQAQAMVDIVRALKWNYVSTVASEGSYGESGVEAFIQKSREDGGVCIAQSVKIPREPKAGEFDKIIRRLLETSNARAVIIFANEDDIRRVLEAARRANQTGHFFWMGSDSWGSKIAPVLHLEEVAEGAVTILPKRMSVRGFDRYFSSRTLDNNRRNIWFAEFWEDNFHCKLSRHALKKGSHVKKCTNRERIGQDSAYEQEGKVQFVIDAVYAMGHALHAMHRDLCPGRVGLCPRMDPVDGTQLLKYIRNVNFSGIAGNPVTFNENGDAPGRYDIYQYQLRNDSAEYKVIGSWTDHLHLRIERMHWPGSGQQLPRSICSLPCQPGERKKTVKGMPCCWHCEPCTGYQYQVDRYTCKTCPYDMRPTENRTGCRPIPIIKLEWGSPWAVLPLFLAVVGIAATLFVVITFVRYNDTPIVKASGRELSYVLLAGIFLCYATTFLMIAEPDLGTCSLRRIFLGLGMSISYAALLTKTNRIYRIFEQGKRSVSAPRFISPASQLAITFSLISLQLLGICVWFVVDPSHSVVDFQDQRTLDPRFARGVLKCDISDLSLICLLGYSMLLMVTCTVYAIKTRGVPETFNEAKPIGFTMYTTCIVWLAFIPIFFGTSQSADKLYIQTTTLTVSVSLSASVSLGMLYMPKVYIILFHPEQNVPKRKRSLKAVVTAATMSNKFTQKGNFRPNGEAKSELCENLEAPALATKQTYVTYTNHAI
Metabotropic glutamate receptor 1 (Homo sapiens), sequence (Q13255 19-1194 limits assumed): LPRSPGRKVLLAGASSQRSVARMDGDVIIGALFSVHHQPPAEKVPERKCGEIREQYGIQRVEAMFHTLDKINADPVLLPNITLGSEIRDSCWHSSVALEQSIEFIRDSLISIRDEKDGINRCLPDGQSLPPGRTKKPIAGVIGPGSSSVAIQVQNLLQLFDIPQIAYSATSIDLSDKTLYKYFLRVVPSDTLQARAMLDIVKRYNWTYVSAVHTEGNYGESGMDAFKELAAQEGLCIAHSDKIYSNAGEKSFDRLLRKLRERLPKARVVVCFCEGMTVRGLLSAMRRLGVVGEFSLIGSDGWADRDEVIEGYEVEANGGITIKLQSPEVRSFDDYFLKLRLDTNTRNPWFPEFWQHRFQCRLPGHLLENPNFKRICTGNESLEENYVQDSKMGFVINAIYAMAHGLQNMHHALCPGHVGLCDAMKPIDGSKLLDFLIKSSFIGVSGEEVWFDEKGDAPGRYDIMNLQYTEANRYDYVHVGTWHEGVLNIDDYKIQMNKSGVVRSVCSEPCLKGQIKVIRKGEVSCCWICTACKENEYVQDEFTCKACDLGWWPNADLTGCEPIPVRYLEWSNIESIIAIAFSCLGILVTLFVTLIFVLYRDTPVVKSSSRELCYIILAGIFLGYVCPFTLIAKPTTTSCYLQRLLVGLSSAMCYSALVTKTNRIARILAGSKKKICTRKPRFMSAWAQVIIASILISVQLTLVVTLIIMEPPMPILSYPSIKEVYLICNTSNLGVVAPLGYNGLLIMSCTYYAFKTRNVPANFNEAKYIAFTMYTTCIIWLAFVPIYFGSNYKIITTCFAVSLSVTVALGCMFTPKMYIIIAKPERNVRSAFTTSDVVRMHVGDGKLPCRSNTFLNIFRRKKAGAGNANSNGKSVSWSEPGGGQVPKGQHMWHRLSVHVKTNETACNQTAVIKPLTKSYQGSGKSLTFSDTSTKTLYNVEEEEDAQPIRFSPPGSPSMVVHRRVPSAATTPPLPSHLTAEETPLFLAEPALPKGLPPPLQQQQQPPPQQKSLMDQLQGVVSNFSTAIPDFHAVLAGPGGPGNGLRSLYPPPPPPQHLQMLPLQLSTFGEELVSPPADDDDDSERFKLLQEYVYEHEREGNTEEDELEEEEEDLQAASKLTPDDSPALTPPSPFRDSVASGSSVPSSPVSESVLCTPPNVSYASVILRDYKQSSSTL

Consider `N#Cc1ccc(-c2noc(-c3cc(F)cc(C#N)c3)n2)nc1`, for which the Activity in [1], in [4], in data set [7] and in [12] was below 50% throughout. In addition, in data set [2], the microsomal CLint came to 3 µL/min/mg. In [3], the Vd came out at 2 L/kg. In [5], this compound gave a clearance of 4 mL/min/kg. The solubility in [6] worked out at 16.1 µM (≈ 4.69 µg/mL). Besides, the inhibition in data set [8], in data set [10] and in data set [16] was below 50% throughout. Also, the inhibition constant (Ki) in [9] came out at 17.9 nM; in [17], 28 nM. This compound also came in with an AUC(0-t) at 8 h in [11] of 3.6 µM·h. This compound also showed an IC50 in data set [13] of 14.5 nM. Further, in data set [14], the inhibition result was “inactive”. For the same compound, in data set [15], the Kp stood at 1.
For the compound `N#Cc1cc(F)cc(-c2nc(-c3ccc(F)cn3)no2)c1`, the Activity in [1], in data set [4], in data set [7] and in data set [12] was below 50% throughout. Also, the Bmax in data set [18] is 5.3 pmol; in data set [21] it was 1550 fmol/mg; in data set [22], 5 pmol; in data set [23], 4.4 pmol; in data set [24], 5.1 pmol. For the same compound, in data set [19], the exposure (AUC) was 5.4 µM·h. The microsomal CLint in [2] turned out to be 13.5 µL/min/mg. Also, the T1/2 worked out at 3.45 min in data set [20] and 7.85 min in data set [25]. In data set [3], the Vd is 1.6 L/kg. In [5], this compound showed a clearance of 5.17 mL/min/kg. Also, in [6], the concentration in solution (solubility) was 4.2 µM (≈ 1.19 µg/mL). Further, the inhibition in data set [8], in data set [10] and in data set [16] was below 50% throughout. For the same compound, in [14], the inhibition entry is “inactive”. Besides, the Kp in data set [15] stood at 1.
